Tested on: HL-60(TB)
Experiment: Growth inhibition of human HL-60(TB) cells at 10 uM incubated for 48 hrs by sulforhodamine B assay relative to control
Type: functional
Settings: read-out: GI
Outline: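 NCI-60 one-dose screen: same culture, 48 h drug exposure and SRB read-out. Reported as percent growth relative to no-drug control and to time-zero cell number; 0–100 means growth inhibition, below 0 means lethality.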

Compound	inhibition of growth at 10 µM [%]
COc1cc2nc(-c3ccc(Cl)cc3)cc(OCCCN3CCCCC3)c2cc1OC	62

Tested on: K562
Experiment: Growth inhibition of human K562 cells at 10 uM incubated for 48 hrs by sulforhodamine B assay relative to control
Type: functional
Settings: read-out: GI
Outline: (§1)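 NCI-60 single-dose screen. Cells were grown in RPMI 1640 with 5% FBS and 2 mM L-glutamine and plated 24 h before drug addition. Compound was added at one concentration in DMSO-derived medium and incubated for 48 h at 37 °C in 5% CO2. Read-out was SRB protein stain at 515 nm. Result is percent growth versus the no-drug control and the time-zero cell count; values below 0 indicate lethality.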

Compound	inhibition of growth at 10 µM [%]
COc1cc2nc(-c3ccc(Cl)cc3)cc(OCCCN3CCCCC3)c2cc1OC	62

Tested on: SR
Experiment: Growth inhibition of human SR cells at 10 uM incubated for 48 hrs by sulforhodamine B assay relative to control
Type: functional
Settings: read-out: GI
Outline: (§2)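 NCI one-dose screen. Cells grown in RPMI 1640 with 5% FBS and 2 mM L-glutamine, plated and incubated 24 h at 37 °C, 5% CO2. DMSO-dissolved drug added, then 48 h further incubation. Adherent cells fixed with cold TCA, suspension cells fixed after settling. Stained with 0.4% SRB, absorbance read at 515 nm. Reported as percent growth relative to no-drug control and time-zero cell number.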

Compound	inhibition of growth at 10 µM [%]
COc1cc2nc(-c3ccc(Cl)cc3)cc(OCCCN3CCCCC3)c2cc1OC	62

Tested on: EKVX
Experiment: Growth inhibition of human EKVX cells at 10 uM incubated for 48 hrs by sulforhodamine B assay relative to control
Type: functional
Settings: read-out: GI
Outline: as §1

Compound	inhibition of growth at 10 µM [%]
COc1cc2nc(-c3ccc(Cl)cc3)cc(OCCCN3CCCCC3)c2cc1OC	62

Tested on: HOP-62
Experiment: Growth inhibition of human HOP-62 cells at 10 uM incubated for 48 hrs by sulforhodamine B assay relative to control
Type: functional
Settings: read-out: GI
Outline: as §1

Compound	inhibition of growth at 10 µM [%]
COc1cc2nc(-c3ccc(Cl)cc3)cc(OCCCN3CCCCC3)c2cc1OC	62

Tested on: HOP-92
Experiment: Growth inhibition of human HOP-92 cells at 10 uM incubated for 48 hrs by sulforhodamine B assay relative to control
Type: functional
Settings: read-out: GI
Outline: as §1

Compound	inhibition of growth at 10 µM [%]
COc1cc2nc(-c3ccc(Cl)cc3)cc(OCCCN3CCCCC3)c2cc1OC	62

Tested on: NCI-H23
Experiment: Growth inhibition of human NCI-H23 cells at 10 uM incubated for 48 hrs by sulforhodamine B assay relative to control
Type: functional
Settings: read-out: GI
Outline: as §2

Compound	inhibition of growth at 10 µM [%]
COc1cc2nc(-c3ccc(Cl)cc3)cc(OCCCN3CCCCC3)c2cc1OC	62

Tested on: NCI-H322M
Experiment: Growth inhibition of human NCI-H322M cells at 10 uM incubated for 48 hrs by sulforhodamine B assay relative to control
Type: functional
Settings: read-out: GI
Outline: as §2

Compound	inhibition of growth at 10 µM [%]
COc1cc2nc(-c3ccc(Cl)cc3)cc(OCCCN3CCCCC3)c2cc1OC	62

Tested on: NCI-H460
Experiment: Growth inhibition of human NCI-H460 cells at 10 uM incubated for 48 hrs by sulforhodamine B assay relative to control
Type: functional
Settings: read-out: GI
Outline: as §2

Compound	inhibition of growth at 10 µM [%]
COc1cc2nc(-c3ccc(Cl)cc3)cc(OCCCN3CCCCC3)c2cc1OC	62

Tested on: NCI-H522
Experiment: Growth inhibition of human NCI-H522 cells at 10 uM incubated for 48 hrs by sulforhodamine B assay relative to control
Type: functional
Settings: read-out: GI
Outline: as §2

Compound	inhibition of growth at 10 µM [%]
COc1cc2nc(-c3ccc(Cl)cc3)cc(OCCCN3CCCCC3)c2cc1OC	62

Tested on: KM12
Experiment: Growth inhibition of human KM12 cells at 10 uM incubated for 48 hrs by sulforhodamine B assay relative to control
Type: functional
Settings: read-out: GI
Outline: as §1

Compound	inhibition of growth at 10 µM [%]
COc1cc2nc(-c3ccc(Cl)cc3)cc(OCCCN3CCCCC3)c2cc1OC	62

Tested on: SW-620
Experiment: Growth inhibition of human SW-620 cells at 10 uM incubated for 48 hrs by sulforhodamine B assay relative to control
Type: functional
Settings: read-out: GI
Outline: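 NCI one-dose screen across a 59-line panel. Cells were grown in RPMI 1640 with 5% FBS and 2 mM L-glutamine, plated and pre-incubated 24 h, then exposed to drug for 48 h at 37 °C, 5% CO2. Adherent cells were fixed with cold TCA (10% final), stained with 0.4% SRB in 1% acetic acid and read at 515 nm. Result is percent growth relative to no-drug control and time-zero cell count.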

Compound	inhibition of growth at 10 µM [%]
COc1cc2nc(-c3ccc(Cl)cc3)cc(OCCCN3CCCCC3)c2cc1OC	62

Tested on: SF-268
Experiment: Growth inhibition of human SF-268 cells at 10 uM incubated for 48 hrs by sulforhodamine B assay relative to control
Type: functional
Settings: read-out: GI
Outline: as §2

Compound	inhibition of growth at 10 µM [%]
COc1cc2nc(-c3ccc(Cl)cc3)cc(OCCCN3CCCCC3)c2cc1OC	62

Tested on: SF-539
Experiment: Growth inhibition of human SF-539 cells at 10 uM incubated for 48 hrs by sulforhodamine B assay relative to control
Type: functional
Settings: read-out: GI
Outline: as §2

Compound	inhibition of growth at 10 µM [%]
COc1cc2nc(-c3ccc(Cl)cc3)cc(OCCCN3CCCCC3)c2cc1OC	62

Tested on: SNB-19
Experiment: Growth inhibition of human SNB-19 cells at 10 uM incubated for 48 hrs by sulforhodamine B assay relative to control
Type: functional
Settings: read-out: GI
Outline: as §2

Compound	inhibition of growth at 10 µM [%]
COc1cc2nc(-c3ccc(Cl)cc3)cc(OCCCN3CCCCC3)c2cc1OC	62

Tested on: SNB-75
Experiment: Growth inhibition of human SNB-75 cells at 10 uM incubated for 48 hrs by sulforhodamine B assay relative to control
Type: functional
Settings: read-out: GI
Outline: as §2

Compound	inhibition of growth at 10 µM [%]
COc1cc2nc(-c3ccc(Cl)cc3)cc(OCCCN3CCCCC3)c2cc1OC	62

Tested on: LOX IMVI
Experiment: Growth inhibition of human LOX IMVI cells at 10 uM incubated for 48 hrs by sulforhodamine B assay relative to control
Type: functional
Settings: read-out: GI
Outline: as §1

Compound	inhibition of growth at 10 µM [%]
COc1cc2nc(-c3ccc(Cl)cc3)cc(OCCCN3CCCCC3)c2cc1OC	62

Tested on: Malme-3M
Experiment: Growth inhibition of human Malme-3M cells at 10 uM incubated for 48 hrs by sulforhodamine B assay relative to control
Type: functional
Settings: read-out: GI
Outline: as §2

Compound	inhibition of growth at 10 µM [%]
COc1cc2nc(-c3ccc(Cl)cc3)cc(OCCCN3CCCCC3)c2cc1OC	62

Reference: ChEMBL document CHEMBL4732237, “Discovery of 4-alkoxy-2-aryl-6,7-dimethoxyquinolines as a new class of topoisomerase I inhibitors endowed with potent in vitro anticancer activity” (2021)
